Laboratory results reported in ChEMBL document CHEMBL5724801, “EUbOPEN Chemogenomics Library - Multiplex” (2024).
Several values for one entry are separate records, joined by “and”; a condition that tells them apart may be missing. Identical values can stand only once.

Test system: U2OS
Experiment: Multiplex assay against U2OS
Format: toxicity, cell-based
Details: human
Summary of the method: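 Phenotypes for tubulin, mitochondrial mass and membrane permeability are expressed as per cents of healthy-nucleus cells. Cells were stained live at seeding with Hoechst33342, BioTracker Green Microtubule Cytoskeleton Dye, MitoTracker Red and Annexin V Alexa Fluor 680, then imaged after compound addition on a CQ1 microscope at 37°C and 5% CO2. Machine-learning gating in CellPathfinder separated Hoechst high-intensity objects from normal cells, divided normal cells by nuclear state (healthy, pyknosed, fragmented) and divided pyknosed cells into mitotic or apoptotic.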

[1] = 12 h, 1 µM, compound concentration 1 uM
[2] = 12 h, 10 µM, compound concentration 10 uM
[3] = 24 h, 1 µM, compound concentration 1 uM
[4] = 24 h, 10 µM, compound concentration 10 uM
[5] = 48 h, 1 µM, compound concentration 1 uM
[6] = 48 h, 10 µM, compound concentration 10 uM

Structure (SMILES): COC(=O)C1=C(C)NC(C)=C(C(=O)OC(C)C)C1c1cccc2nonc12 (configuration not stated) [ISRADIPINE]
- Population Apoptotic (%) [1]: 29.03% and 12.5%
- Population Fragmented Nuclei (%) [1]: 2.02% and 3.01%
- Population Healthy Nuclei (%) [1]: 89.02% and 84.96%
- Population Hoechst High Intensity Objects (%) [1]: 0%
- Population Membrane Permeable-Phenotype (%) [1]: 0.97% and 0.88%
- Population Mitochondria Different-Phenotype (%) [1]: 0% and 5.31%
- Population Mitotic Cells (%) [1]: 70.97% and 87.5%
- Population Normal (%) [1]: 100%
- Population Pyknosed Nuclei (%) [1]: 8.96% and 12.03%
- Population Tubulin-Different-Phenotype (%) [1]: 0.97% and 0.88%
- Total Cell Count [1]: 346 and 133
- Population Apoptotic (%) [2]: 38.64% and 25.81%
- Population Healthy Nuclei (%) [2]: 87.43% and 71.74%
- Population Hoechst High Intensity Objects (%) [2]: 0% and 13.21%
- Population Membrane Permeable-Phenotype (%) [2]: 2.14% and 3.64%
- Population Mitochondria Different-Phenotype (%) [2]: 0% and 13.33%
- Population Mitotic Cells (%) [2]: 61.36% and 74.19%
- Population Normal (%) [2]: 100% and 86.79%
- Population Pyknosed Nuclei (%) [2]: 11.76% and 13.48%
- Population Tubulin-Different-Phenotype (%) [2]: 3.67% and 1.21%
- Total Cell Count [2]: 374 and 265
- Population Apoptotic (%) [3]: 48.48% and 31.25%
- Population Fragmented Nuclei (%) [3]: 1.75% and 1.23%
- Population Healthy Nuclei (%) [3]: 91.03% and 88.89%
- Population Hoechst High Intensity Objects (%) [3]: 0%
- Population Membrane Permeable-Phenotype (%) [3]: 0.24% and 2.78%
- Population Mitochondria Different-Phenotype (%) [3]: 0.24% and 4.86%
- Population Mitotic Cells (%) [3]: 51.52% and 68.75%
- Population Normal (%) [3]: 100%
- Population Pyknosed Nuclei (%) [3]: 7.22% and 9.88%
- Population Tubulin-Different-Phenotype (%) [3]: 0.72% and 0%
- Total Cell Count [3]: 457 and 162
- Population Apoptotic (%) [4]: 37.5% and 20.93%
- Population Healthy Nuclei (%) [4]: 84.47% and 69.69%
- Population Hoechst High Intensity Objects (%) [4]: 0% and 13.61%
- Population Membrane Permeable-Phenotype (%) [4]: 0.69% and 3.95%
- Population Mitotic Cells (%) [4]: 62.5% and 79.07%
- Population Normal (%) [4]: 100% and 86.39%
- Population Pyknosed Nuclei (%) [4]: 12.43% and 16.93%
- Population Tubulin-Different-Phenotype (%) [4]: 3.22% and 0%
- Total Cell Count [4]: 515 and 294
- Population Apoptotic (%) [5]: 41.54% and 54.55%
- Population Fragmented Nuclei (%) [5]: 2.53% and 3.11%
- Population Healthy Nuclei (%) [5]: 89.63% and 84.05%
- Population Hoechst High Intensity Objects (%) [5]: 0%
- Population Membrane Permeable-Phenotype (%) [5]: 1.35% and 1.39%
- Population Mitochondria Different-Phenotype (%) [5]: 0.27% and 4.17%
- Population Mitotic Cells (%) [5]: 58.46% and 45.45%
- Population Normal (%) [5]: 100%
- Population Pyknosed Nuclei (%) [5]: 7.84% and 12.84%
- Population Tubulin-Different-Phenotype (%) [5]: 1.35% and 0%
- Population Apoptotic (%) [6]: 50.83% and 53.45%
- Population Fragmented Nuclei (%) [6]: 3.44% and 6.67%
- Population Healthy Nuclei (%) [6]: 82.35% and 75.76%
- Population Hoechst High Intensity Objects (%) [6]: 0% and 9.34%
- Population Membrane Permeable-Phenotype (%) [6]: 1.58% and 4.4%
- Population Mitochondria Different-Phenotype (%) [6]: 0.14% and 6.4%
- Population Mitotic Cells (%) [6]: 49.17% and 46.55%
- Population Normal (%) [6]: 100% and 90.66%
- Population Pyknosed Nuclei (%) [6]: 14.22% and 17.58%
- Population Tubulin-Different-Phenotype (%) [6]: 2.73% and 2.8%
- Total Cell Count [6]: 844 and 364

Structure (SMILES): Cc1ccc(OCC(O)C(C)NC(C)C)c2c1CCC2.Cl (configuration not stated)
- Population Apoptotic (%) [1]: 63% and 90%
- Population Fragmented Nuclei (%) [1]: 19% and 11%
- Population Healthy Nuclei (%) [1]: 66% and 79%
- Population Hoechst High Intensity Objects (%) [1]: 2% and 1%
- Population Membrane Permeable-Phenotype (%) [1]: 8% and 7%
- Population Mitochondria Different-Phenotype (%) [1]: 3% and 2%
- Population Normal (%) [1]: 97% and 98%
- Population Pyknosed Nuclei (%) [1]: 13% and 8%
- Population Tubulin-Different-Phenotype (%) [1]: 4% and 2%
- Total Cell Count [1]: 222 and 129
- Population Apoptotic (%) [2]: 61% and 80%
- Population Fragmented Nuclei (%) [2]: 30% and 11%
- Population Healthy Nuclei (%) [2]: 52% and 81%
- Population Hoechst High Intensity Objects (%) [2]: 5% and 0%
- Population Membrane Permeable-Phenotype (%) [2]: 14% and 9%
- Population Mitochondria Different-Phenotype (%) [2]: 17% and 22%
- Population Mitotic Cells (%) [2]: 38% and 20%
- Population Normal (%) [2]: 94% and 99%
- Population Pyknosed Nuclei (%) [2]: 16% and 7%
- Population Tubulin-Different-Phenotype (%) [2]: 8% and 9%
- Total Cell Count [2]: 215 and 137
- Population Apoptotic (%) [3]: 88% and 93%
- Population Fragmented Nuclei (%) [3]: 14% and 15%
- Population Healthy Nuclei (%) [3]: 75% and 73%
- Population Hoechst High Intensity Objects (%) [3]: 0% and 1%
- Population Membrane Permeable-Phenotype (%) [3]: 5% and 3%
- Population Mitochondria Different-Phenotype (%) [3]: 3% and 5%
- Population Mitotic Cells (%) [3]: 11% and 6%
- Population Normal (%) [3]: 100% and 98%
- Population Pyknosed Nuclei (%) [3]: 10%
- Population Tubulin-Different-Phenotype (%) [3]: 4% and 0%
- Total Cell Count [3]: 255 and 155
- Population Apoptotic (%) [4]: 82% and 92%
- Population Fragmented Nuclei (%) [4]: 26% and 14%
- Population Healthy Nuclei (%) [4]: 56% and 77%
- Population Hoechst High Intensity Objects (%) [4]: 3% and 2%
- Population Membrane Permeable-Phenotype (%) [4]: 10% and 12%
- Population Mitochondria Different-Phenotype (%) [4]: 17% and 11%
- Population Mitotic Cells (%) [4]: 17% and 7%
- Population Normal (%) [4]: 96% and 97%
- Population Pyknosed Nuclei (%) [4]: 17% and 8%
- Population Tubulin-Different-Phenotype (%) [4]: 4% and 6%
- Total Cell Count [4]: 230 and 172
- Population Apoptotic (%) [5]: 88% and 80%
- Population Fragmented Nuclei (%) [5]: 14% and 20%
- Population Healthy Nuclei (%) [5]: 73% and 69%
- Population Hoechst High Intensity Objects (%) [5]: 0% and 2%
- Population Membrane Permeable-Phenotype (%) [5]: 6% and 5%
- Population Mitochondria Different-Phenotype (%) [5]: 4% and 3%
- Population Mitotic Cells (%) [5]: 11% and 20%
- Population Normal (%) [5]: 99% and 97%
- Population Pyknosed Nuclei (%) [5]: 12% and 10%
- Population Tubulin-Different-Phenotype (%) [5]: 3% and 2%
- Total Cell Count [5]: 377 and 202
- Population Apoptotic (%) [6]: 82% and 77%
- Population Fragmented Nuclei (%) [6]: 23% and 15%
- Population Healthy Nuclei (%) [6]: 63% and 73%
- Population Hoechst High Intensity Objects (%) [6]: 4% and 0%
- Population Membrane Permeable-Phenotype (%) [6]: 12% and 7%
- Population Mitochondria Different-Phenotype (%) [6]: 12% and 4%
- Population Mitotic Cells (%) [6]: 17% and 22%
- Population Normal (%) [6]: 95% and 99%
- Population Pyknosed Nuclei (%) [6]: 13% and 11%
- Population Tubulin-Different-Phenotype (%) [6]: 6% and 3%
- Total Cell Count [6]: 306 and 246
